The text below walks through data of ChEMBL document CHEMBL2021865, “Design, synthesis and structure-activity relationship of N-substituted tropane muscarinic acetylcholine receptor antagonists” (Bioorg Med Chem Lett, 2012).

Series [1] concerns the target T1, Muscarinic acetylcholine receptor M3 (Homo sapiens, UniProt P20309). Briefly: Antagonist activity at human muscarinic acetylcholine M3 receptor expressed in CHO cells assessed as inhibition of Ach-induced calcium mobilization by FLIPR analysis. It is filed as functional, cell-based. Summed up:
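Calcium mobilization read by standard FLIPR protocol. IC50 in nM, mean of two or more independent assays.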
Target sequence in this assay (P20309 whole entry): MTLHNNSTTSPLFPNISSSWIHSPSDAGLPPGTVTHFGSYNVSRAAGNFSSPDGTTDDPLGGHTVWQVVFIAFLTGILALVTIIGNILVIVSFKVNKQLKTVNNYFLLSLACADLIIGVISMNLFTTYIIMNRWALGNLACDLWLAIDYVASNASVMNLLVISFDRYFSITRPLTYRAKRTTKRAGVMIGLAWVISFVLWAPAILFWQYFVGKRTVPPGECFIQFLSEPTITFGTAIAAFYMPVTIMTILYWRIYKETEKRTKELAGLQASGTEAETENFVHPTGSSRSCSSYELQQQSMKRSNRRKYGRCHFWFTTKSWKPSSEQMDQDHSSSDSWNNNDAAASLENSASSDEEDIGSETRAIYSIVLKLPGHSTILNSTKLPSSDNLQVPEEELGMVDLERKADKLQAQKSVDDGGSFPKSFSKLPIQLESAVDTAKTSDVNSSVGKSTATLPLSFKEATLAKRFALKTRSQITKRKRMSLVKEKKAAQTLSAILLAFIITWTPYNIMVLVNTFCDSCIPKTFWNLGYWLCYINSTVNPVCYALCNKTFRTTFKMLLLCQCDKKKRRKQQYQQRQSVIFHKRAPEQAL

Series [2] deals with T1, Muscarinic acetylcholine receptor M3. The series is described as follows: Antagonist potency at human muscarinic acetylcholine M3 receptor expressed in CHO cells assessed as inhibition of Ach-induced calcium mobilization by FLIPR analysis relative to control. Type of series: functional, cell-based. Conditions: for Kb: read-out: pA2 (converted). In outline: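 Human M3 receptor in CHO cells, ACh-stimulated calcium mobilization by FLIPR. pA2 derived from the ratio of the ACh EC50 with and without antagonist. Run only where the IC50 was below 10 nM. Values above 11 could not be determined accurately.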
Target sequence in this assay (P20309 whole entry): as above

The next series relates to Rattus norvegicus. Briefly: Oral bioavailability in rat at 2 mg/kg. Type of series: ADME, organism-based. Conditions: in vivo, BLD = below limit of detection. In outline:
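Rats dosed orally at 2 mg/kg. Percent bioavailability calculated from plasma levels.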

A short description of series [3]: Plasma clearance in rat at 1 mg/kg, iv. It is filed as ADME, organism-based. Also noted: dose 1 mg/kg, route intravenous. In outline: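 Rats dosed iv at 1 mg/kg. Systemic plasma clearance in ml/min/kg.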
In series [4] the target is T1, Muscarinic acetylcholine receptor M3. The series is described as follows: Displacement of [3H]-N-methyl scopolamine from muscarinic acetylcholine M3 receptor expressed in CHO cell membrane. Type of series: cell membranes. In outline: (§1)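 Membranes from CHO cells, SPA-format radioligand binding against 0.5 nM [3H]-N-methyl scopolamine. Values are the mean of three independent assays.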
Target sequence in this assay (P20309 whole entry): as above

Series [5] has as its system Mus musculus. Briefly: Bronchoprotective activity in mouse against methacholine-induced bronchoconstriction assessed as time duration of bronchoprotection at 0.05 ug administered intranasally. It is filed as functional. Summed up: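 Conscious mice, methacholine-induced bronchoconstriction. Duration of bronchoprotection taken as the time to 50% loss of maximum protection.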

Series [6] deals with T2, Muscarinic acetylcholine receptor M2 (Homo sapiens, UniProt P08172).
T2 sequence (P08172 whole entry): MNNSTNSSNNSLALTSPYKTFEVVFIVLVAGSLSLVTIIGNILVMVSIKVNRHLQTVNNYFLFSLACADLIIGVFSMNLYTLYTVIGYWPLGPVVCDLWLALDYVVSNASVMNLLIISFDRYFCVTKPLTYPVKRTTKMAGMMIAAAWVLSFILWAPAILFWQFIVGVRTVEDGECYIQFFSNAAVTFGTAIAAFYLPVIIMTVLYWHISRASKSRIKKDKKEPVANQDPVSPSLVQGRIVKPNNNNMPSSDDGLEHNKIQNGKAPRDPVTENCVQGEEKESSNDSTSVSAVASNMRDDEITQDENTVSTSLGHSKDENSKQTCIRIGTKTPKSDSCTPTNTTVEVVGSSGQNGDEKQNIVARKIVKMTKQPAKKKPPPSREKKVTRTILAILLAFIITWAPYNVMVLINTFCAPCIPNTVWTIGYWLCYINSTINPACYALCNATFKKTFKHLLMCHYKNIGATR
The series is described as follows: Displacement of [3H]-N-methyl scopolamine from muscarinic acetylcholine M2 receptor expressed in CHO cell membrane. It is filed as cell membranes. In outline: as §1

Series [7] deals with T3, Muscarinic acetylcholine receptor M1 (Homo sapiens, UniProt P11229).
T3 sequence (P11229 whole entry): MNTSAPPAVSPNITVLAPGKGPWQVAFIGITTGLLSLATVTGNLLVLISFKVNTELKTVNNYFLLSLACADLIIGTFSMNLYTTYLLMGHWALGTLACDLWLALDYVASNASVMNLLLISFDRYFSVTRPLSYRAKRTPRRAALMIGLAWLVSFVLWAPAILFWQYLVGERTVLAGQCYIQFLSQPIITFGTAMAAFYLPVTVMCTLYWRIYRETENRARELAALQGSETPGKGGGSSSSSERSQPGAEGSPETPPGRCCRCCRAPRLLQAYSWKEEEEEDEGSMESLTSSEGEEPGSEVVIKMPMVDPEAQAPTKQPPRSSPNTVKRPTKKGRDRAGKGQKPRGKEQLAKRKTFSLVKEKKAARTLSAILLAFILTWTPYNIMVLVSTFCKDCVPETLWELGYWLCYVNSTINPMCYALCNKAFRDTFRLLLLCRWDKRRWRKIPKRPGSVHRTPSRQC
Briefly: Displacement of [3H]-N-methyl scopolamine from muscarinic acetylcholine M1 receptor expressed in CHO cell membrane. It is filed as cell membranes. In outline: as §1

Series [8] has as its system Mus musculus. The series is described as follows: Antagonist potency at muscarinic acetylcholine M3 receptor in intranasally dosed mouse assessed as inhibition of Mch-induced bronchoconstriction. Type of series: functional. In outline:
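Conscious mice challenged with methacholine to induce bronchoconstriction. ED50 expressed as µg per mouse, n = 1.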

The target in series [9] is T1, Muscarinic acetylcholine receptor M3.
Target sequence in this assay (P20309 whole entry, looked up): as the sequence (P20309 whole entry) above

Structures are written as SMILES. Active and inactive are the calls of the source. The calls are words filed in the database; no cut-off is given here. Bounds are passed on as bounds.

With `C[N@+]1(CCOCc2ccccc2)C2CCC1C[C@@H](CC(C#N)(c1ccccc1)c1ccccc1)C2`, the IC50 in [1] was less than 10 nM. In [2], the Kb was less than 0.01 nM.
The like results for `C[N@+]1(CCOc2ccccc2)C2CCC1C[C@@H](CC(C#N)(c1ccccc1)c1ccccc1)C2` were, in that order, less than 10 nM and less than 0.01 nM.
The like results for `C[N+]1(CC2CC2)[C@@H]2CC[C@H]1C[C@@H](CC(C#N)(c1ccccc1)c1ccccc1)C2` (mixture of isomers) were, in that order, less than 10 nM and 0.0501 nM.
The like results for `C[N@+]1(CCCOc2ccccc2)C2CCC1C[C@@H](CC(C#N)(c1ccccc1)c1ccccc1)C2` were, in that order, less than 10 nM and less than 0.01 nM.
With `C[N+]1(CCC2CCCCC2)[C@@H]2CC[C@H]1C[C@@H](CC(C#N)(c1ccccc1)c1ccccc1)C2` (mixture of isomers), the IC50 in [1] came out at 109 nM.
As to `C[N@+]1(CCCc2ccccc2)C2CCC1C[C@@H](CC(C#N)(c1ccccc1)c1ccccc1)C2`, the IC50 in series [1] is less than 10 nM. The Kb in series [2] is less than 0.01 nM.
The like results for `CCCC[N@+]1(C)C2CCC1C[C@H](CC(C#N)(c1ccccc1)c1ccccc1)C2` were, in that order, less than 10 nM and less than 0.01 nM.
The like results for `C[N@+]1(CCCOCc2ccccc2)C2CCC1C[C@@H](CC(C#N)(c1ccccc1)c1ccccc1)C2` were, in that order, less than 10 nM and 0.0398 nM.
The like results for `CCC[N+]1(C)[C@@H]2CC[C@H]1C[C@@H](CC(C#N)(c1ccccc1)c1ccccc1)C2` (mixture of isomers) were, in that order, less than 10 nM and 0.0501 nM.
With `C[N+]1(CCCC#N)[C@@H]2CC[C@H]1C[C@@H](CC(C#N)(c1ccccc1)c1ccccc1)C2` (mixture of isomers), the IC50 in series [1] is less than 10 nM. In series [2], the Kb was 0.158 nM.
The like results for `COCCOCC[N+]1(C)[C@@H]2CC[C@H]1C[C@@H](CC(C#N)(c1ccccc1)c1ccccc1)C2` (mixture of isomers) were, in that order, less than 10 nM and 0.631 nM.
The like results for `CCCCCCCC[N@+]1(C)C2CCC1C[C@H](CC(C#N)(c1ccccc1)c1ccccc1)C2` were, in that order, less than 10 nM and 0.0794 nM.
As to `C=CCCCC[N@+]1(C)C2CCC1C[C@H](CC(C#N)(c1ccccc1)c1ccccc1)C2.[Br-]`, in the series on Rattus norvegicus, the F result is listed as “BLD”. The same compound showed a clearance in [3] of 125 mL/min/kg. Also, the figures for the Ki in series [4], in [6] and in [7] were 0.16 nM, 0.1 nM and 0.12 nM, respectively. Also, the pA2 in series [2] (cho) is reported as more than 11. Moreover, the Time with Mus musculus [5] was more than 96 h. The ED50 in the series on Mus musculus [8] is 0.02 µg.
On to `C=CCCCC[N@+]1(C)C2CCC1C[C@H](CC(C#N)(c1ccccc1)c1ccccc1)C2` [listing 1 of 2 here], for which the IC50 in series [1] was less than 10 nM. In addition, the Kb in [2] was less than 0.01 nM.
Consider `C[N+]1(CC2CCCCC2)[C@@H]2CC[C@H]1C[C@@H](CC(C#N)(c1ccccc1)c1ccccc1)C2` (mixture of isomers), for which, in [1], the IC50 is 89.6 nM.
As to `COCC[N+]1(C)[C@@H]2CC[C@H]1C[C@@H](CC(C#N)(c1ccccc1)c1ccccc1)C2` (mixture of isomers), the IC50 in series [1] is less than 10 nM. Besides, in series [2], the Kb was 0.501 nM.
On to `CCCCCCCCCCCC[N+]1(C)[C@@H]2CC[C@H]1C[C@H](CC(C#N)(c1ccccc1)c1ccccc1)C2` (mixture of isomers), for which the half-inhibitory concentration (IC50) in [1] turned out to be 64 nM.
For `C=CCCCC[N+]1(C)[C@@H]2CC[C@H]1C[C@@H](CC(C#N)(c1ccccc1)c1ccccc1)C2` (mixture of isomers), in [1], the IC50 was 85.2 nM.
Still for that read-out and setting: as for `C[N@+]1(CC2CC2)C2CCC1C[C@H](CC(C#N)(c1ccccc1)c1ccccc1)C2`, the figure is 26.3 nM.
Regarding `C=CC[N+]1(C)[C@@H]2CC[C@H]1C[C@@H](CC(C#N)(c1ccccc1)c1ccccc1)C2` (mixture of isomers), in [1], the IC50 was less than 10 nM. Also, the Kb in [2] is 1.26 nM.
The like results for `C[N+]1(CCO)[C@@H]2CC[C@H]1C[C@@H](CC(C#N)(c1ccccc1)c1ccccc1)C2` (mixture of isomers) were, in that order, less than 10 nM and 0.158 nM.
In the case of `C[N+]1(Cc2ccccc2)[C@@H]2CC[C@H]1C[C@@H](CC(C#N)(c1ccccc1)c1ccccc1)C2` (mixture of isomers), in series [1], the IC50 worked out at 318 nM.
In the case of `CCCCCC[N@+]1(C)C2CCC1C[C@H](CC(C#N)(c1ccccc1)c1ccccc1)C2`, the IC50 in [1] is less than 10 nM. Also, in series [2], the Kb is less than 0.01 nM.
As for `CC[N+]1(C)[C@@H]2CC[C@H]1C[C@@H](CC(C#N)(c1ccccc1)c1ccccc1)C2` (mixture of isomers), in series [1], the IC50 is less than 10 nM. Further, the Kb in series [2] was 0.0501 nM.
For `C=CCCCC[N@+]1(C)C2CCC1C[C@H](CC(C#N)(c1ccccc1)c1ccccc1)C2` [listing 2 of 2 here], the pA2 result in [9] is “Active”.
As for `C=CCCCC[N@+]1(C)C2CCC1C[C@@H](CC(C#N)(c1ccccc1)c1ccccc1)C2`, in series [1], the IC50 amounted to 32 nM.
Take `C[N@+]1(CC2CC2)C2CCC1C[C@@H](CC(C#N)(c1ccccc1)c1ccccc1)C2`: the IC50 in series [1] is less than 10 nM. In addition, the Kb in series [2] was 0.0251 nM.
